In ChEMBL document CHEMBL1138079 (J Med Chem, 2006):
pIC50: −log10 of the molar value.

test system: SK-OV-3; assay: Ratio for antiproliferative activity against NTR- SKOV3 cells to NTR+ SKOV3 cells after 18 hrs; type: functional, Homo sapiens; conditions: not given
Summary of the method: (§1)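 SKOV3 ovarian carcinoma cells stably transduced with a retroviral NTR vector and selected with 1 mg/mL G418, compared with parental SKOV3. Plated at 20 000 cells/well and allowed to adhere 24 h. Prodrug range given for 18 h, then replaced with drug-free medium. MTT survival read 2 days later. Ratio is NTR⁻/NTR⁺ IC50.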

SMILES | Ratio
NP(=O)(OCc1ccc([N+](=O)[O-])cc1)N(CCCl)CCCl (racemic) | >5600
O=[N+]([O-])c1ccc(C2CCOP(=O)(N(CCCl)CCCl)N2)cc1 (racemic; cis) | >1.9
O=[N+]([O-])c1ccc(C2CCNP(=O)(N(CCCl)CCCl)O2)cc1 (racemic; cis) | >440
O=[N+]([O-])c1ccc(C2CCOP(=O)(N(CCCl)CCCl)N2)cc1 (racemic; trans) | >4.8

test system: not listed separately; assay: (§2) Half life in phosphate buffer at pH 7 at 37 degC assessed as reduction by Escherichia coli nitroreductase by NR assay; type: ADME; conditions: buffer
Summary of the method: (§3)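 Substrate at 0.2 mM with 1 mM NADH in 10 mM sodium phosphate buffer, pH 7.0, at 37 °C. Reaction started by adding 1.8 µg E. coli nitroreductase; 2 mM cysteine added for one compound. Aliquots taken at intervals, quenched with acetonitrile, frozen, then analysed by HPLC. Half-life calculated from substrate disappearance.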

SMILES | T1/2
O=[N+]([O-])c1ccc(C2CCOP(=O)(N(CCCl)CCCl)N2)cc1 (racemic; cis) | 11.9 min
O=[N+]([O-])c1ccc(C2CCNP(=O)(N(CCCl)CCCl)O2)cc1 (racemic; cis) | 5.2 min
O=[N+]([O-])c1ccc(C2CCOP(=O)(N(CCCl)CCCl)N2)cc1 (racemic; trans) | 2.9 min

test system: nitroreductase; assay: as §2; type: ADME; conditions: Escherichia coli, Escherichia coli nitroreductase in phosphate buffer; summary of the method: as §3

SMILES | half-life
NP(=O)(OCc1ccc([N+](=O)[O-])cc1)N(CCCl)CCCl (racemic) | 2.3 min

test system: V79; assay: Antiproliferative activity against chinese hamster V79 cells after 72 hrs; type: functional, cell-based, Cricetulus griseus; conditions: Cricetulus griseus, V79, 72 h
Summary of the method: (§4)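 V79 Chinese hamster fibroblasts: NTR⁺ cells stably transfected with a bicistronic NTR/puromycin-resistance vector and kept under puromycin selection; vector-only NTR⁻ controls. Seeded 1000 cells/well, recovered 24 h, then exposed to serially diluted drug for 3 days at 37 °C, initially up to 100 µM. SRB stain read at 570 nm. IC50 interpolated; ratio is NTR⁻/NTR⁺ IC50.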

SMILES | pIC50
NP(=O)(OCc1ccc([N+](=O)[O-])cc1)N(CCCl)CCCl (racemic) | 4.17
O=[N+]([O-])c1ccc(C2CCOP(=O)(N(CCCl)CCCl)N2)cc1 (racemic; trans) | < 4.00

same assay, conditions: v79

SMILES | pIC50
O=[N+]([O-])c1ccc(C2CCNP(=O)(N(CCCl)CCCl)O2)cc1 (racemic; cis) | 3.08

test system: V79; assay: Antiproliferative activity against NTR expressing chinese hamster V79 cells after 72 hrs; type: functional, cell-based, Cricetulus griseus; conditions: Cricetulus griseus, V79, 72 h; summary of the method: as §4

SMILES | pIC50
NP(=O)(OCc1ccc([N+](=O)[O-])cc1)N(CCCl)CCCl (racemic) | 9.40
O=[N+]([O-])c1ccc(C2CCOP(=O)(N(CCCl)CCCl)N2)cc1 (racemic; trans) | 4.29

same assay, conditions: v79

SMILES | pIC50
O=[N+]([O-])c1ccc(C2CCOP(=O)(N(CCCl)CCCl)N2)cc1 (racemic; cis) | 4.34
O=[N+]([O-])c1ccc(C2CCNP(=O)(N(CCCl)CCCl)O2)cc1 (racemic; cis) | 7.54

test system: V79; assay: Ratio for antiproliferative activity against NTR- V79 cells to NTR+ V79 cells after 72 hrs; type: functional, Cricetulus griseus; conditions: not given; summary of the method: as §4

SMILES | Ratio
NP(=O)(OCc1ccc([N+](=O)[O-])cc1)N(CCCl)CCCl (racemic) | 170000
O=[N+]([O-])c1ccc(C2CCOP(=O)(N(CCCl)CCCl)N2)cc1 (racemic; cis) | >2.2
O=[N+]([O-])c1ccc(C2CCNP(=O)(N(CCCl)CCCl)O2)cc1 (racemic; cis) | 29000
O=[N+]([O-])c1ccc(C2CCOP(=O)(N(CCCl)CCCl)N2)cc1 (racemic; trans) | >1.9

test system: V79; assay: Antiproliferative activity against chinese hamster V79 cells after 1 hr; type: functional, cell-based; conditions: Cricetulus griseus, V79, 1 h
Summary of the method: (§5)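 Same stable NTR⁺ and vector-only NTR⁻ V79 pair, seeded 1000 cells/well and recovered 24 h. Cells exposed to drug for 1 h only, initially up to 100 µM, then given drug-free medium. SRB viability was read 3 days after drug addition. IC50 is the concentration giving 50% of control cell number; ratio is NTR⁻/NTR⁺.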

SMILES | pIC50
NP(=O)(OCc1ccc([N+](=O)[O-])cc1)N(CCCl)CCCl (racemic) | < 4.00

test system: V79; assay: Antiproliferative activity against NTR expressing chinese hamster V79 cells after 1 hr; type: functional, cell-based, Cricetulus griseus; conditions: Cricetulus griseus, V79, 1 h; summary of the method: as §5

SMILES | pIC50
NP(=O)(OCc1ccc([N+](=O)[O-])cc1)N(CCCl)CCCl (racemic) | 8.00

same assay, conditions: v79

SMILES | pIC50
O=[N+]([O-])c1ccc(C2CCNP(=O)(N(CCCl)CCCl)O2)cc1 (racemic; cis) | 6.47

test system: V79; assay: Ratio for antiproliferative activity against NTR- V79 cells to NTR+ V79 cells after 1 hr; type: functional, cell-based, Cricetulus griseus; conditions: not given; summary of the method: as §5

SMILES | Ratio
NP(=O)(OCc1ccc([N+](=O)[O-])cc1)N(CCCl)CCCl (racemic) | >10000
O=[N+]([O-])c1ccc(C2CCNP(=O)(N(CCCl)CCCl)O2)cc1 (racemic; cis) | >290

test system: SK-OV-3; assay: Antiproliferative activity against human SKOV3 cells infected with 100 pfu/cell retrovirus after 18 hrs; type: functional, cell-based; conditions: Homo sapiens, SK-OV-3, 18 h

SMILES | pIC50
NP(=O)(OCc1ccc([N+](=O)[O-])cc1)N(CCCl)CCCl (racemic) | < 3.00
O=[N+]([O-])c1ccc(C2CCOP(=O)(N(CCCl)CCCl)N2)cc1 (racemic; trans) | < 3.00

same assay, conditions: sk-ov-3

SMILES | pIC50
O=[N+]([O-])c1ccc(C2CCNP(=O)(N(CCCl)CCCl)O2)cc1 (racemic; cis) | 3.17

test system: SK-OV-3; assay: Antiproliferative activity against NTR expressing human SKOV3 cells […] after 18 hrs; type: functional, cell-based; conditions: sk-ov-3

SMILES | pIC50
O=[N+]([O-])c1ccc(C2CCOP(=O)(N(CCCl)CCCl)N2)cc1 (racemic; cis) | 3.28
O=[N+]([O-])c1ccc(C2CCNP(=O)(N(CCCl)CCCl)O2)cc1 (racemic; cis) | 5.33
O=[N+]([O-])c1ccc(C2CCOP(=O)(N(CCCl)CCCl)N2)cc1 (racemic; trans) | 3.66

test system: SK-OV-3; assay: Ratio for antiproliferative activity against NTR- SKOV3 cells to NTR+ SKOV3 cells infected with 100 pfu/cell retrovirus after 18 hrs; type: functional, Homo sapiens; conditions: not given

SMILES | Ratio
NP(=O)(OCc1ccc([N+](=O)[O-])cc1)N(CCCl)CCCl (racemic) | >830
O=[N+]([O-])c1ccc(C2CCOP(=O)(N(CCCl)CCCl)N2)cc1 (racemic; cis) | >1.9
O=[N+]([O-])c1ccc(C2CCNP(=O)(N(CCCl)CCCl)O2)cc1 (racemic; cis) | 150
O=[N+]([O-])c1ccc(C2CCOP(=O)(N(CCCl)CCCl)N2)cc1 (racemic; trans) | >4.5

test system: SK-OV-3; assay: Antiproliferative activity against human SKOV3 cells after 18 hrs; type: functional, cell-based; conditions: Homo sapiens, SK-OV-3, 18 h; summary of the method: as §1

SMILES | pIC50
NP(=O)(OCc1ccc([N+](=O)[O-])cc1)N(CCCl)CCCl (racemic) | < 3.05
O=[N+]([O-])c1ccc(C2CCOP(=O)(N(CCCl)CCCl)N2)cc1 (racemic; trans) | < 3.00

same assay, conditions: sk-ov-3

SMILES | pIC50
O=[N+]([O-])c1ccc(C2CCNP(=O)(N(CCCl)CCCl)O2)cc1 (racemic; cis) | < 3.03

test system: SK-OV-3; assay: Antiproliferative activity against NTR expressing human SKOV3 cells after 18 hrs; type: functional, cell-based; conditions: Homo sapiens, SK-OV-3, 18 h; summary of the method: as §1

SMILES | pIC50
NP(=O)(OCc1ccc([N+](=O)[O-])cc1)N(CCCl)CCCl (racemic) | 6.80

same assay, conditions: sk-ov-3

SMILES | pIC50
O=[N+]([O-])c1ccc(C2CCOP(=O)(N(CCCl)CCCl)N2)cc1 (racemic; cis) | 3.28
O=[N+]([O-])c1ccc(C2CCOP(=O)(N(CCCl)CCCl)N2)cc1 (racemic; trans) | 3.68

test system: SK-OV-3; assay: Antiproliferative activity against human SKOV3 cells infected with 10 pfu/cell retrovirus after 18 hrs; type: functional, cell-based; conditions: SK-OV-3, 18 h

SMILES | pIC50
NP(=O)(OCc1ccc([N+](=O)[O-])cc1)N(CCCl)CCCl (racemic) | < 3.00

test system: SK-OV-3; assay: Ratio for antiproliferative activity against NTR- SKOV3 cells to NTR+ SKOV3 cells infected with 10 pfu/cell retrovirus after 18 hrs; type: functional, Homo sapiens; conditions: not given

SMILES | Ratio
NP(=O)(OCc1ccc([N+](=O)[O-])cc1)N(CCCl)CCCl (racemic) | >160
